Results on 4 compounds are retold here after ChEMBL document CHEMBL4052591, “Evaluation of Jatrophane Esters from Euphorbia spp. as Modulators of Candida albicans Multidrug Transporters” (2017).

What is called MIC80 is the lowest concentration that inhibits either 80% of growth or 80% of the strains tested, depending on the study.

Converted amounts (≈) assume the structure as drawn.

Experiment [1] relates to Candida albicans. Description: Inhibition of Candida albicans CDR1 transporter expressed in Saccharomyces cerevisiae AD cells assessed as nile red accumulation at 70 uM after 30 mins by flow cytometric analysis relative to control. In kind it is cell-based. On the set-up: Activity: scale not given: the % may be the effect or the level left. In a few lines: (§1)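 S. cerevisiae AD strains overexpressing CaCdr1p (AD-CDR1) or CaMdr1p (AD-MDR1) were grown at 30 °C from OD600 0.1 to 0.25. They were resuspended as a 5% suspension in YEPD:water 1:2. Nile Red (7 μM final) was given ± inhibitor (70 μM) for 30 min at 30 °C. Accumulation was read by flow cytometry on 10 000 cells. Means ± SD, three independent experiments.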
For orientation: Flow cytometry measures light scatter and fluorescence of single cells or particles in a stream.

Experiment [2] has as its system Candida albicans. In words: Inhibition of Candida albicans MDR1 transporter expressed in Saccharomyces cerevisiae AD cells assessed as nile red dye accumulation at 70 uM after 30 mins by flow cytometric analysis relative to control. The class given is cell-based. On the set-up: Activity: scale not given: the % may be the effect or the level left. The method in brief:
as §1

In experiment [3] the test system is Saccharomyces cerevisiae. In words: Antifungal activity against Saccharomyces cerevisiae AD1-8u(-) after 48 hrs. The class given is functional. The method in brief: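 Growth inhibition of transporter-deleted control S. cerevisiae AD1-8u− over […]; 10^4 cells grown in YEPD for 48 h at 30 °C. OD600 was read and growth without inhibitor was set as 100%. MIC80 is the concentration cutting growth by 80%. Means ± SD from three independent experiments.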

The test system of experiment [4] is Saccharomyces cerevisiae. Description: Antifungal activity against Saccharomyces cerevisiae AD over-expressing Candida albicans CDR1 transporter after 48 hrs. In kind it is functional. The method in brief: (§2)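 S. cerevisiae AD1-8u− derivative overexpressing the transporter, grown in YEPD at 30 °C. Cells (10^4) incubated 48 h at 30 °C with a range of inhibitor concentrations […]; growth read as OD600. Growth without inhibitor taken as 100%; MIC80 is the concentration decreasing growth by 80%. Means ± SD of three independent experiments.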

The subject of experiment [5] is Saccharomyces cerevisiae. In words: Antifungal activity against Saccharomyces cerevisiae AD over-expressing Candida albicans MDR1 transporter after 48 hrs. The class given is functional. In a few lines: as §2
Experiment [6] has as its system Saccharomyces cerevisiae. In words: Resistance index, ratio of MIC80 for Saccharomyces cerevisiae AD over-expressing Candida albicans CDR1 to MIC80 for Saccharomyces cerevisiae AD1-8u(-). In kind it is functional. The method in brief:
(§3)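 MIC80 of the transporter-overexpressing strain and the AD1-8u− control strain each measured after 48 h growth at 30 °C over 0.15−80 μM inhibitor, read by OD600. MIC80 is the concentration cutting growth by 80% versus the no-inhibitor control. Resistance index = overexpressing-strain MIC80 divided by control-strain MIC80.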

The subject of experiment [7] is Saccharomyces cerevisiae. In words: Resistance index, ratio of MIC80 for Saccharomyces cerevisiae AD over-expressing Candida albicans MDR1 to MIC80 for Saccharomyces cerevisiae AD1-8u(-). In kind it is functional. The method in brief: as §3
Experiment [8] concerns Candida albicans. In words: Inhibition of Candida albicans CDR1 expressed in Saccharomyces cerevisiae AD assessed as ratio of MIC80 of fluconazole in combinantion with compound to MIC80 of fluconazole alone for Saccharomyces cerevisiae AD by checkerboard method. The method in brief:
(§4)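 CLSI checkerboard in YEPD: 10^4 cells per well, grown 48 h at 30 °C, OD read. Fluconazole 0.15−800 μM was crossed with inhibitor 0.15−800 μM. Run on control AD1-8u− and on strains overexpressing CaCdr1p or CaMdr1p. FIC of each agent = MIC in combination / MIC alone; FICI = sum of both FICs.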

Experiment [9] concerns Candida albicans. In words: Inhibition of Candida albicans MDR1 expressed in Saccharomyces cerevisiae AD assessed as ratio of MIC80 of fluconazole in combinantion with compound to MIC80 of fluconazole alone for Saccharomyces cerevisiae AD by checkerboard method. The method in brief: as §4
Experiment [10] has as its system Candida albicans. In words: Inhibition of Candida albicans CDR1 expressed in Saccharomyces cerevisiae AD assessed as ratio of MIC80 of compound in combinantion with fluconazole to MIC80 of compound alone for Saccharomyces cerevisiae AD by checkerboard method. The method in brief:
as §4

For experiment [11], the system named is Candida albicans. In words: Inhibition of Candida albicans MDR1 expressed in Saccharomyces cerevisiae AD assessed as ratio of MIC80 of compound in combinantion with fluconazole to MIC80 of compound alone for Saccharomyces cerevisiae AD by checkerboard method. The method in brief:
as §4

Experiment [12] concerns Saccharomyces cerevisiae. In words: Potentiation of fluconazole-induced antifungal activity against Saccharomyces cerevisiae AD1-8u(-) assessed as as ratio of MIC80 of fluconazole in combinantion with compound to MIC80 of fluconazole alone by checkerboard method. The class given is functional. The method in brief: as §4
Experiment [13] concerns Saccharomyces cerevisiae. In words: Potentiation of fluconazole-induced antifungal activity against Saccharomyces cerevisiae AD1-8u(-) assessed as ratio of MIC80 of compound in combinantion with fluconazole to MIC80 of compound alone by checkerboard method. In kind it is functional. The method in brief: as §4
In experiment [14] the test system is Candida albicans. In words: Inhibition of Candida albicans CDR1 expressed in Saccharomyces cerevisiae AD assessed as potentiation of fluconazole-induced antifungal activity against Saccharomyces cerevisiae AD by checkerboard method. In a few lines:
as §4

For experiment [15], the system named is Candida albicans. In words: Inhibition of Candida albicans MDR1 expressed in Saccharomyces cerevisiae AD assessed as potentiation of fluconazole-induced antifungal activity against Saccharomyces cerevisiae AD by checkerboard method. In a few lines: as §4
The subject of experiment [16] is Saccharomyces cerevisiae. In words: Potentiation of fluconazole-induced antifungal activity against Saccharomyces cerevisiae AD1-8u(-) by checkerboard method. In kind it is functional. In a few lines:
as §4

On to `C=C1[C@@H](OC(=O)C(C)CC)[C@H]2[C@@H](O)[C@](C)(OC(C)=O)C[C@]2(O)C(=O)[C@@H](C)/C=C/C(C)(C)[C@H](OC(C)=O)[C@H](OC(C)=O)[C@H]1OC(=O)c1ccccc1` (some centres not stated), for which the figures for the Activity in the experiment with Candida albicans [1] and in the experiment on Candida albicans [2] were 64% and 65%, respectively. Also, the results for the MIC80 in the experiment on Saccharomyces cerevisiae [3], against Saccharomyces cerevisiae [4] and against Saccharomyces cerevisiae [5] were 719 µM (≈ 514 µg/mL), 681 µM (≈ 487 µg/mL) and 629 µM (≈ 450 µg/mL), respectively. Besides, the Ratio in the experiment on Saccharomyces cerevisiae [6] was 0.9; in the experiment on Saccharomyces cerevisiae [7], 0.87; in the experiment with Candida albicans [8], 1; in the experiment with Candida albicans [9], 1; with Candida albicans [10], 0.5; in the experiment on Candida albicans [11], 1. Besides, the Ratio in the experiment with Saccharomyces cerevisiae [12] and in the experiment on Saccharomyces cerevisiae [13] was 1 in each case. For the same compound, the fractional inhibitory concentration index (FICI) with Candida albicans [14] is 1.5; with Candida albicans [15], 2; with Saccharomyces cerevisiae [16], 2.
For the compound `CC(=O)O[C@H]1[C@@H](OC(C)=O)C(C)(C)/C=C/[C@@](C)(O)C(=O)[C@@]2(O)C[C@@](C)(OC(C)=O)[C@H](OC(C)=O)[C@@H]2[C@H]2OC(=O)CC[C@@]2(OC(C)=O)[C@@H]1OC(=O)C(C)C`, the Activity in the experiment with Candida albicans [1] was determined as 85%; in the experiment on Candida albicans [2], 79%. Also, the MIC80 in the experiment on Saccharomyces cerevisiae [3] came out at 682 µM (≈ 515 µg/mL); against Saccharomyces cerevisiae [4], 711 µM (≈ 537 µg/mL); in the experiment with Saccharomyces cerevisiae [5], 691 µM (≈ 522 µg/mL). The Ratio in the experiment with Saccharomyces cerevisiae [6] came out at 1.04; with Saccharomyces cerevisiae [7], 1.01; with Candida albicans [8], 1; in the experiment on Candida albicans [9], 0.5; in the experiment on Candida albicans [10], 1; in the experiment on Candida albicans [11], 0.5. The Ratio in the experiment with Saccharomyces cerevisiae [12] and with Saccharomyces cerevisiae [13] was 1 each time. The fractional inhibitory concentration index (FICI) in the experiment on Candida albicans [14] stood at 2; with Candida albicans [15], 1; in the experiment with Saccharomyces cerevisiae [16] it was 2.
In the case of `C=C1[C@@H](OC(C)=O)[C@H]2[C@@H](OC(=O)COC(=O)c3ccccc3)[C@](C)(OC(C)=O)C[C@]2(O)C(=O)[C@@H](C)/C=C/C(C)(C)[C@H](OC(C)=O)[C@H](OC(C)=O)[C@H]1OC(=O)C(C)C`, the Activity in the experiment on Candida albicans [1] came to 92%. The MIC80 against Saccharomyces cerevisiae [3] was 324 µM (≈ 259 µg/mL); in the experiment on Saccharomyces cerevisiae [4] it was 416 µM (≈ 333 µg/mL); in the experiment on Saccharomyces cerevisiae [5], 411 µM (≈ 329 µg/mL). The Ratio in the experiment with Saccharomyces cerevisiae [6] was determined as 1.2; in the experiment with Saccharomyces cerevisiae [7], 1.2; with Candida albicans [8], 0.2; in the experiment on Candida albicans [9], 1; with Candida albicans [10], 1; in the experiment with Candida albicans [11] it was 1. Also, the Ratio with Saccharomyces cerevisiae [12] and with Saccharomyces cerevisiae [13] was 1 each time. For the same compound, the fractional inhibitory concentration index (FICI) in the experiment on Candida albicans [14] was determined as 1.2; with Candida albicans [15], 2; in the experiment with Saccharomyces cerevisiae [16], 2.
With `C=C1[C@@H](OC(C)=O)[C@H]2[C@@H](OC(=O)c3ccccc3)[C@@H](C)C[C@]2(O)[C@H](O)[C@H](C)/C=C/C(C)(C)C(=O)[C@H](OC(=O)C(C)C)[C@H]1OC(C)=O`, the Activity with Candida albicans [2] is 74%. The MIC80 against Saccharomyces cerevisiae [3] was 792 µM (≈ 509 µg/mL); in the experiment with Saccharomyces cerevisiae [4] it was 710 µM (≈ 456 µg/mL); in the experiment with Saccharomyces cerevisiae [5], 679 µM (≈ 436 µg/mL). Further, the Ratio in the experiment with Saccharomyces cerevisiae [6] was found to be 0.9; with Saccharomyces cerevisiae [7], 0.85; in the experiment on Candida albicans [8] it was 1; in the experiment with Candida albicans [9] it was 1; in the experiment with Candida albicans [10], 1; in the experiment on Candida albicans [11] it was 1. Also, the Ratio with Saccharomyces cerevisiae [12] and in the experiment with Saccharomyces cerevisiae [13] was 1 in each case. For the same compound, the fractional inhibitory concentration index (FICI) with Candida albicans [14], in the experiment on Candida albicans [15] and in the experiment on Saccharomyces cerevisiae [16] was 2 in each case.
